Source: PubChem (The Scripps Research Institute Molecular Screening Center)
TAAR1 agonist: human TAAR1 agonism; Q96RJ0; CHO RD-HGA16 TAAR1, Fluo-8 calcium fluorescence; vehicle wells 0%, saturating PEA agonist 100%; activation, % at 3 µM; 360,000 compounds, 0.99% hits;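 active = activation above the mean activation of all test compounds in the run plus 3 SD, cut at about 38% in these data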
Target sequence (Q96RJ0 whole entry, looked up): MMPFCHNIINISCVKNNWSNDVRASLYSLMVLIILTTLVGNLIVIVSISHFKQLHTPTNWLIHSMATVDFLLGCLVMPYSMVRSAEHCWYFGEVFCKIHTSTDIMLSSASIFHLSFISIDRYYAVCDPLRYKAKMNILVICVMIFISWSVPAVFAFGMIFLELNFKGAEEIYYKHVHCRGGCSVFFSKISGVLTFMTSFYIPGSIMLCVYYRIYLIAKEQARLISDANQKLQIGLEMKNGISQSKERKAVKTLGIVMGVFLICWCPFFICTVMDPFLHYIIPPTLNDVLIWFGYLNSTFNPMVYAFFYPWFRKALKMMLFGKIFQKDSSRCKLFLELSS
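Test system: RD-HGA16 (CHO) cells co-expressing Gα16 and hTAAR1 / Benchmarks: DMSO vehicle as 0%, PEA at EC100 as 100% / Repeats: no replicates (n 1) / Measure: % activation from peak over basal fluorescence ratio, DMSO-to-PEA scaled / Timing: 17-24 h plating, Fluo-8 75 min 37 °C, 30 min RT / Technique: kinetic Fluo-8 calcium fluorescence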
OX1R antag-1: OX1R (human) antagonism | O43613 | OX1R-expressing cells, FRET antagonist read-out | inhibition, % at 6.6 µM | 330,000 compounds, 1.8% hits | AID 485270; in the data active = inhibition mostly above about 38%, no sharp cut-off; inactive = mostly below about 40%
OX1R antag-2: antagonists of human orexin 1 receptor | inhibition, % at 5 µM | O43613 | 330,000 compounds, 0.43% hits | CHO/OX1R cells, Fluo-8 calcium fluorescence, orexin A | AID 434989;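 active = inhibition above its plate's threshold, mean inhibition of all tested compounds on the plate plus 3 SD, cut at about 37% in these data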
GPR7 antagonist: human neuropeptides B/W receptor 1 antagonism | 290,000 compounds, 1.1% hits | GPR7-expressing cells, fluorescence antagonist assay | P48145 | inhibition, % at 4.4 µM; in the data active = inhibition above about 16%, passing the limit was not always enough;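 also: cells stimulated with the agonist NPW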
Target sequence (P48145 whole entry, looked up): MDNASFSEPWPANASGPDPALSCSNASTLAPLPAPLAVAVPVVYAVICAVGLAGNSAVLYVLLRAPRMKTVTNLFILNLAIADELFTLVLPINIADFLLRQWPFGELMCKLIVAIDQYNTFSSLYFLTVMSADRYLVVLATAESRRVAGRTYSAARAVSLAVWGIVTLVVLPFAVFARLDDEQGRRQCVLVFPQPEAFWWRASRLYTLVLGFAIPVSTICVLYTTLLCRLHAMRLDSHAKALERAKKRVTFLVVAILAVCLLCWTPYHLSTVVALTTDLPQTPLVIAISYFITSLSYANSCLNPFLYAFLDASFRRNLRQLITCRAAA
CHO parental Ca: counter-screen for OX1R antagonists: effect in parental CHO cells. 330,000 compounds, 0.63% hits. parental CHO-K1, ATP-induced calcium, Fluo-8 fluorescence. AID 463079. inhibition, % at 5.6 µM;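 active = inhibition above that plate's mean sample inhibition plus 3 SD, cut at about 26% in these data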
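test system = CHO parental line | reagent = ATP stimulus | measured by = intracellular calcium via Fluo-8 no-wash fluorescent dye | control set = ATP and no-ATP DMSO wells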
TAAR1 antag: human TAAR1 antagonism; Q96RJ0; CHO RD-HGA16 TAAR1, Fluo-8 calcium fluorescence, antagonist; inhibition, % at 3 µM; 360,000 compounds, 1.5% hits; AID 624466;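 active = inhibition above a per-plate cutoff, the mean inhibition of test compounds on that plate plus 3 SD, cut at about 49% in these data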
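Test system – hTAAR1-expressing CHO RD-HGA16 cells, Gα16-coupled · Also added – β-PEA at EC80 concentration, post-compound challenge · Compound – 3 µM, single point · Incubation – dye loading 75 min at 37 °C, then 30 min room temperature · Measured by – Fluo-8 intracellular calcium dye fluorescence, real-time kinetic reads · Benchmarks – vehicle and agonist controls · Replicates – singlicate, one well per test compound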
OX1R Fluo8 conf: confirmation of human orexin 1 receptor antagonists; shares compounds with OX1R antag-2; CHO/OX1R cells, orexin A calcium Fluo-8 fluorescence; inhibition, % at 5 µM; 1,100 compounds, 38% hits; AID 492963; in the data active = inhibition above about 29%
CHO Ca counter: counter-screen: parental CHO calcium response change, triplicate; shares compounds with OX1R antag-2; parental CHO-K1, ATP-induced calcium, Fluo-8 fluorescence; inhibition, % at 5.6 µM; 1,100 compounds, 9.3% hits; AID 492965;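 active = inhibition above a per-plate limit, the mean inhibition of that plate's test compounds plus 3 SD, cut at about 25% in these data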
Large screens that a line does not name were inactive (follow-up assays come after a bar, where shown). This is a sample that favours compounds with a hit; in the whole collection about 4.6% have one here.

Cc1[nH]nc(-c2ccc(O)cc2O)c1-c1ccc(Cl)cc1	none
O=S(=O)(NCc1ccccc1)c1ccc(NC(=S)NCc2ccco2)cc1	TAAR1 agonist 40.7, TAAR1 antag 52.9 | OX1R Fluo8 conf 40.5 | CHO Ca counter inactive
COC(=O)CNC(=O)C(NC(=O)OCc1ccccc1)C(C)C (centres undefined)	none | OX1R Fluo8 conf inactive | CHO Ca counter inactive
Cc1ccccc1CNC(=O)c1ccc2nc([C@@H]3O[C@H](CO)[C@H](O)[C@H](O)[C@H]3O)[nH]c2c1	none (no result: OX1R antag-1, OX1R antag-2, GPR7 antagonist, CHO parental Ca)
NC(=O)c1ncn([C@@H]2O[C@H](C(=O)N[C@H](Cc3ccccc3)C(=O)O)[C@@H](O)[C@H]2O)n1	none (no result: OX1R antag-1, OX1R antag-2, GPR7 antagonist, CHO parental Ca)
COc1cc(NC2=Nc3cccc4cccc2c34)cc(OC)c1OC	none
CNc1ccc(Oc2c(F)c(F)nc(F)c2F)cc1	none | OX1R Fluo8 conf inactive | CHO Ca counter inactive
CN(c1ccccc1)S(=O)(=O)c1cccc(NC(=O)COc2ccccc2)c1	TAAR1 antag 52.8 (no result: GPR7 antagonist) | OX1R Fluo8 conf inactive | CHO Ca counter inactive
COc1cc(Cn2c(N)c(C#N)c3nc4ccccc4nc32)cc(OC)c1	none | OX1R Fluo8 conf 32.8 | CHO Ca counter inactive
CC(C)COc1ccc(-c2nnc(-c3ccco3)o2)cc1	none
CC(NCC(=O)Nc1cc(S(=O)(=O)N2CCCCCC2)ccc1Cl)c1ccccc1 (centres undefined)	none | OX1R Fluo8 conf inactive | CHO Ca counter 26
O=C(/C=C/[C@H]1O[C@@H](n2ccc(=O)[nH]c2=O)[C@H](O)[C@@H]1O)NCCCc1ccccc1	none (no result: OX1R antag-1, OX1R antag-2, GPR7 antagonist, CHO parental Ca)
Cc1cc(OCCNCCO)cc(C)c1Cl	none
CC(=O)Oc1ccc(-n2c(=O)c3ccccc3c3ccccc3c2=O)cc1	none
CCOc1cc2c(cc1/C=C/c1noc(C)c1[N+](=O)[O-])OC(C)C2 (centres undefined)	none | OX1R Fluo8 conf 51 | CHO Ca counter 44
C#CCOCCOCCOCCNc1nc(N2CCOCC2)nc(N2CCN(C(=O)[C@H](Cc3cc4ccccc4[nH]3)n3cc([C@@H](N)CC(C)C)nn3)CC2)n1	none (no result: TAAR1 agonist, TAAR1 antag)
COc1cccc(CNC(=O)c2cccc(S(=O)(=O)N3CCN(c4ccc(F)cc4)CC3)c2)c1	none (no result: GPR7 antagonist) | OX1R Fluo8 conf inactive | CHO Ca counter inactive
N#Cc1c(NC(=O)CSc2nc(N)cc(=O)[nH]2)sc2c1CCCC2	none | OX1R Fluo8 conf inactive | CHO Ca counter inactive
COc1ccc(C(=O)NNC(=O)C(=O)Nc2cccc3ccccc23)cc1	none | OX1R Fluo8 conf inactive | CHO Ca counter inactive
CN(Cc1ccccc1)C(=O)c1[nH]cnc1C(=O)Nc1ccc(Br)cc1F	none (no result: OX1R antag-1, OX1R antag-2, GPR7 antagonist, CHO parental Ca)
O=C(Nc1nccs1)c1ccc([N+](=O)[O-])cc1Cl	none
Cc1cccc2c1cnn2C(=O)CCC(=O)NCc1ccc(F)cc1	OX1R antag-2 50 | OX1R Fluo8 conf inactive | CHO Ca counter inactive
O=C(Nc1nccs1)[C@@H]1CCCN1S(=O)(=O)c1ccccc1F	none (no result: OX1R antag-1, OX1R antag-2, GPR7 antagonist, CHO parental Ca)
CN(Cc1c(C(=O)N/N=C/c2cccc(Cl)c2)nnn1-c1nonc1N)c1ccccc1	none | OX1R Fluo8 conf inactive | CHO Ca counter inactive
CC(=O)Nc1ccc(C2=NNC(=Nc3cccc(S(=O)(=O)N(C)C)c3)SC2)cc1	OX1R antag-2 34 (no result: TAAR1 agonist, TAAR1 antag) | OX1R Fluo8 conf 38 | CHO Ca counter inactive
CS(=O)(=O)N(Cc1ccco1)CC(O)Cn1c2ccccc2c2ccccc21 (centres undefined)	OX1R antag-2 51 | OX1R Fluo8 conf 30 | CHO Ca counter inactive
O=C(COc1ccc(Cl)cc1)Nc1cccc(S(=O)(=O)NCc2ccco2)c1	none (no result: GPR7 antagonist) | OX1R Fluo8 conf inactive | CHO Ca counter inactive
COC(=O)c1cc2c(c3c4cc(OC)ccc4n(S(=O)(=O)c4ccc(OC)cc4)c13)C(=O)N(Cc1ccco1)C2	none (no result: OX1R antag-1, OX1R antag-2, GPR7 antagonist, CHO parental Ca)
CC(C)(C)c1ccc(S(=O)(=O)N(CCCN2CCOCC2)Cc2cccs2)cc1	OX1R antag-2 103 | OX1R Fluo8 conf inactive | CHO Ca counter inactive
CC(=O)c1cn(CCOc2ccc(F)cc2)c2ccccc12	OX1R antag-2 48 | OX1R Fluo8 conf inactive | CHO Ca counter inactive
CN1NC(=O)c2ccccc2NC1=S	none (no result: OX1R antag-1, OX1R antag-2, GPR7 antagonist, CHO parental Ca)
O=C1CC(NCc2ccccc2F)C(=O)N1c1ccccc1 (centres undefined)	OX1R antag-2 43.1 | OX1R Fluo8 conf inactive | CHO Ca counter inactive
C[C@@H]1CN([C@@H](C)CO)S(=O)(=O)c2ccc(Br)cc2O[C@H]1CN(C)Cc1ccccn1	none (no result: OX1R antag-1, OX1R antag-2, GPR7 antagonist, CHO parental Ca)
CCNC(=O)C1CCCN(C(=O)C(c2ccccc2)c2ccccc2)CC1 (centres undefined)	none (no result: OX1R antag-1, OX1R antag-2, GPR7 antagonist, CHO parental Ca)
COC(=O)CSc1nc(N)c(C#N)c(-c2ccc(O)cc2)c1C#N	none
Cn1c(CCCOc2ccc(Cl)cc2Cl)nnc1SCC(=O)Nc1nccs1	none | OX1R Fluo8 conf inactive | CHO Ca counter inactive
O=C(OCc1cn([C@@H]2C[C@H](c3ccc(Cl)cc3)N(C(=O)C3CCCCC3)C[C@H]2O)nn1)c1ccccc1	none (no result: OX1R antag-1, OX1R antag-2, GPR7 antagonist, CHO parental Ca)
Fc1ccc2c(c1)Sc1ccc(Cl)cc1CC2N1CCN(CCC2OCCO2)CC1 (centres undefined)	none (no result: GPR7 antagonist) | OX1R Fluo8 conf inactive | CHO Ca counter inactive
O=C(NCCN1CCC(n2c(=O)[nH]c3ccccc32)CC1)c1ccc(F)c(F)c1	none (no result: OX1R antag-1, OX1R antag-2, GPR7 antagonist, CHO parental Ca)
CCN(C(=O)c1cccc(Br)c1)C1CCS(=O)(=O)C1 (centres undefined)	none (no result: GPR7 antagonist)
COc1cccc(-n2cc(CN(C)Cc3nc(Cc4cccc(F)c4)no3)cn2)c1	none
COc1ccc(CNC(=O)Cc2nn(C)c(=O)c3ccccc23)cc1	none | OX1R Fluo8 conf inactive | CHO Ca counter 32.6
C[C@H](CO)N1C[C@H](C)[C@@H](CN(C)C(=O)c2ccncc2)OCc2cn(nn2)CCCC1=O	none (no result: OX1R antag-1, OX1R antag-2, GPR7 antagonist, CHO parental Ca)
CSc1nc(N)nc(SCC(=O)Nc2ccc(Cl)cc2)c1C#N	none
O=C1NCC(c2ccccc2)C1C(=O)N/N=C\c1ccc(-c2ccc(Cl)c(Cl)c2)o1 (centres undefined)	OX1R antag-2 52 | OX1R Fluo8 conf 51 | CHO Ca counter inactive
CCCCNC(=O)[C@H]1C[C@H]1[C@@H](O)[C@H](CO)NC(=O)[C@H](Cc1ccccc1)NC(=O)OC(C)(C)C	none
Cc1ccc(-n2nc(C(=O)O)c3ccccc3c2=O)cc1C	none
O=C(NCc1ccccc1Cl)c1ccc(S(=O)(=O)N2CCCC2)cc1	none (no result: GPR7 antagonist)
CC(=O)Oc1cccc(NC(=O)c2cccc(C(=O)Nc3cccc(OC(C)=O)c3)c2)c1	OX1R antag-2 51.8, TAAR1 antag 69.3 | OX1R Fluo8 conf inactive | CHO Ca counter inactive
